Reference: ChEMBL document CHEMBL1126205, “Novel spirosuccinimides with incorporated isoindolone and benzisothiazole 1,1-dioxide moieties as aldose reductase inhibitors and antihyperglycemic agents” (1992)
One block for each molecule: values may come before it. Activity calls are given as the source filed them. No cut-off for these calls is given here.

Legend:
Rattus norvegicus [1] = assay: In vivo galactitol inhibitory activity measured by its ability to inhibit galactitol accumulation in lens at 10 mg/Kg/day; type: functional; conditions: Lens of camera-type eye
Outline: (§1)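 Rats (n = 6) fed 20% galactose for 4 days, with compound given in the diet at the stated mg/kg per day. Galactitol accumulation in lens, sciatic nerve or diaphragm is scored as percent inhibition versus the non-treated group, as means of 3–8 drug-treated tissue samples. Dunnett's multiple comparison test applies; NS means p > 0.05.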

Rattus norvegicus [2] = assay: In vivo galactitol inhibitory activity measured by its ability to inhibit galactitol accumulation in diaphragm at 10 mg/kg/day; type: functional; outline: as §1
Rattus norvegicus [3] = assay: In vivo galactitol inhibitory activity measured by its ability to inhibit galactitol accumulation in sciatic nerve at 10 mg/kg/day; type: functional
Outline: (§2)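 Rats (n = 6) fed 20% galactose for 4 days, with compound given in the diet at the stated daily dose. Galactitol accumulation was measured in lens, sciatic nerve and diaphragm, and % inhibition was taken versus the nontreated group. Means are from three to eight drug-treated tissue samples. Dunnett's multiple comparison test was applied, with p > 0.05 reported as not significant.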

[4] = biological target: Aldo-keto reductase family 1 member B1 (Bos taurus) (UniProt P16116); assay: In vitro aldose reductase inhibitory activity measured by NADPH-dependent inhibition of glyceraldehyde reduction in a partially purified bovine lens preparation at 10E-7 M
Outline: (§3)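 Aldose reductase partially purified from bovine lens. Inhibition of NADPH-dependent glyceraldehyde reduction is measured at the single stated concentration and reported as percent inhibition, the mean of two determinations.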

[5] = biological target: Aldo-keto reductase family 1 member B1 (Bos taurus) (UniProt P16116); assay: In vitro aldose reductase inhibitory activity measured by NADPH-dependent inhibition of glyceraldehyde reduction in a partially purified bovine lens preparation at 10E-6 M; outline: as §3
Rattus norvegicus [6] = assay: In vivo galactitol inhibitory activity measured by its ability to inhibit galactitol accumulation in sciatic nerve at 52 mg/Kg/day; type: functional; outline: as §2
Rattus norvegicus [7] = assay: In vivo galactitol inhibitory activity measured by its ability to inhibit galactitol accumulation in lens at 52 mg/Kg/day; type: functional; conditions: Lens of camera-type eye; outline: as §1
Rattus norvegicus [8] = assay: In vivo galactitol inhibitory activity measured by its ability to inhibit galactitol accumulation in sciatic nerve at 3 mg/Kg/day; NS=Not significant (% Inhibition); type: functional, organism-based; outline: as §2
Rattus norvegicus [9] = assay: In vivo galactitol inhibitory activity measured by its ability to inhibit galactitol accumulation in diaphragm at 3 mg/Kg/day; type: functional; outline: as §1
Rattus norvegicus [10] = assay: In vivo galactitol inhibitory activity measured by its ability to inhibit galactitol accumulation in diaphragm at 52 mg/Kg/day; type: functional; outline: as §1
Mus musculus [11] = assay: Antihyperglycemic activity measured as percent decrease in mice plasma glucose at 100 mg/Kg/day; type: functional
Outline: (§4)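 Male db/db (C57BL/KsJ) mice, 4–6 per group, dosed at 100 mg/kg per day. Plasma glucose of the drug-treated group is expressed as percent decrease relative to a vehicle-treated control group. Values are mean ± SE, with p < 0.05 marked.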

Rattus norvegicus [12] = assay: In vivo galactitol inhibitory activity measured by its ability to inhibit galactitol accumulation in lens at 3 mg/Kg/day; NS=Not significant (% Inhibition); type: functional, organism-based; conditions: Lens of camera-type eye; outline: as §1
Rattus norvegicus [13] = assay: In vivo galactitol inhibitory activity measured by its ability to inhibit galactitol accumulation in lens at 50 mg/Kg/day; type: functional; conditions: Lens of camera-type eye; outline: as §1
Rattus norvegicus [14] = assay: In vivo galactitol inhibitory activity measured by its ability to inhibit galactitol accumulation in sciatic nerve at 6 mg/Kg/day; NS=Not significant (% Inhibition); type: functional, organism-based; outline: as §2
Rattus norvegicus [15] = assay: In vivo galactitol inhibitory activity measured by its ability to inhibit galactitol accumulation in sciatic nerve at 50 mg/Kg/day; type: functional; outline: as §2
Rattus norvegicus [16] = assay: In vivo galactitol inhibitory activity measured by its ability to inhibit galactitol accumulation in sciatic nerve at 9 mg/Kg/day; type: functional; outline: as §2
Rattus norvegicus [17] = assay: In vivo galactitol inhibitory activity measured by its ability to inhibit galactitol accumulation in diaphragm at 9 mg/Kg/day; type: functional; outline: as §1
Rattus norvegicus [18] = assay: In vivo galactitol inhibitory activity measured by its ability to inhibit galactitol accumulation in diaphragm at 50 mg/Kg/day; type: functional; outline: as §1
Rattus norvegicus [19] = assay: In vivo galactitol inhibitory activity measured by its ability to inhibit galactitol accumulation in diaphragm at 6 mg/Kg/day; type: functional; outline: as §1
Rattus norvegicus [20] = assay: In vivo galactitol inhibitory activity measured by its ability to inhibit galactitol accumulation in lens at 6 mg/Kg/day; NS=Not significant (% Inhibition); type: functional, organism-based; conditions: Lens of camera-type eye; outline: as §1
Rattus norvegicus [21] = assay: In vivo galactitol inhibitory activity measured by its ability to inhibit galactitol accumulation in lens at 9 mg/Kg/day; type: functional; conditions: Lens of camera-type eye; outline: as §2
Rattus norvegicus [22] = assay: In vivo galactitol inhibitory activity measured by its ability to inhibit galactitol accumulation in diaphragm at 101 mg/kg/day; type: functional; outline: as §1
Rattus norvegicus [23] = assay: In vivo galactitol inhibitory activity measured by its ability to inhibit galactitol accumulation in sciatic nerve at 101 mg/kg/day; NS=Not significant (% Inhibition); type: functional, organism-based; outline: as §2
Rattus norvegicus [24] = assay: In vivo galactitol inhibitory activity measured by its ability to inhibit galactitol accumulation in lens at 101 mg/Kg/day; NS=Not significant (% Inhibition); type: functional, organism-based; conditions: Lens of camera-type eye; outline: as §1
Rattus norvegicus [25] = assay: In vivo galactitol inhibitory activity measured by its ability to inhibit galactitol accumulation in diaphragm at 73 mg/Kg/day; type: functional; outline: as §1
Rattus norvegicus [26] = assay: In vivo galactitol inhibitory activity measured by its ability to inhibit galactitol accumulation in sciatic nerve at 73 mg/Kg/day; type: functional; outline: as §2
Rattus norvegicus [27] = assay: In vivo galactitol inhibitory activity measured by its ability to inhibit galactitol accumulation in lens at 66 mg/Kg/day; type: functional; conditions: Lens of camera-type eye; outline: as §2
[28] = biological target: Aldo-keto reductase family 1 member B1 (Bos taurus) (UniProt P16116); assay: In vitro aldose reductase inhibitory activity measured by NADPH-dependent inhibition of glyceraldehyde reduction in a partially purified bovine lens preparation at 10E-5 M; outline: as §3
Mus musculus [29] = assay: Antihyperglycemic activity measured as percent decrease in mice plasma glucose at 20 mg/Kg/day; type: functional
Outline: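 Male db/db (C57BL/KsJ) mice, 4–6 per group, dosed at the stated mg/kg per day. Plasma glucose is expressed as percent decrease versus the vehicle-treated group. Values are mean ± SE.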

Mus musculus [30] = assay: Antihyperglycemic activity was determined by measuring percent decrease in plasma glucose at 100 mg/kg/day; type: functional; outline: as §4
[31] = biological target: Aldo-keto reductase family 1 member B1 (Bos taurus) (UniProt P16116); assay: in vitro aldose reductase inhibitory activity measured by NADPH-dependent inhibition of glyceraldehyde reduction in a partially purified bovine lens preparation at 10e -6M conc.
Outline: (§5)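 Partially purified aldose reductase from bovine lens. Inhibition of NADPH-dependent glyceraldehyde reduction was measured at a single test concentration. Values are % inhibition of enzymatic activity, mean of two determinations.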

Rattus norvegicus [32] = assay: In vivo galactitol inhibitory activity measured by its ability to inhibit galactitol accumulation in sciatic nerve at 94 mg/kg/day; NS=not significant; type: functional, organism-based; outline: as §2
Rattus norvegicus [33] = assay: In vivo galactitol inhibitory activity measured by its ability to inhibit galactitol accumulation in lens at 94 mg/Kg/day; NS=not significant; type: functional, organism-based; conditions: Lens of camera-type eye; outline: as §2
[34] = biological target: Aldo-keto reductase family 1 member B1 (Bos taurus) (UniProt P16116); assay: in vitro aldose reductase inhibitory activity measured by NADPH-dependent inhibition of glyceraldehyde reduction in a partially purified bovine lens preparation at 10e -7M conc.; g=no inhibitory activity; outline: as §5
Rattus norvegicus [35] = assay: In vivo galactitol inhibitory activity measured by its ability to inhibit galactitol accumulation in lens at 6 mg/Kg/day; type: functional, Lens of camera-type eye; conditions: Rattus norvegicus, Lens of camera-type eye; outline: as §1
Rattus norvegicus [36] = assay: In vivo galactitol inhibitory activity measured by its ability to inhibit galactitol accumulation in diaphragm at 81 mg/Kg/day; type: functional; outline: as §1
Rattus norvegicus [37] = assay: In vivo galactitol inhibitory activity measured by its ability to inhibit galactitol accumulation in lens at 81 mg/Kg/day; type: functional; conditions: Lens of camera-type eye; outline: as §2
Rattus norvegicus [38] = assay: In vivo galactitol inhibitory activity measured by its ability to inhibit galactitol accumulation in sciatic nerve at 81 mg/Kg/day; type: functional; outline: as §2
Rattus norvegicus [39] = assay: In vivo galactitol inhibitory activity measured by its ability to inhibit galactitol accumulation in lens at 10 mg/Kg/day; NS=Not significant (% Inhibition); type: functional; conditions: Lens of camera-type eye; outline: as §1

inhibition [4]: 29% | inhibition [5]: 74%
Compound: CN1C(=O)c2ccc(F)cc2C12CC(=O)NC2=O (stereo not given)
inhibition in vivo at 52 mg/kg/day (Rattus norvegicus [6]): 71% | inhibition in vivo at 52 mg/kg/day (Rattus norvegicus [7]): 26% | inhibition (Rattus norvegicus [8]): inactive | inhibition in vivo at 3 mg/kg/day (Rattus norvegicus [9]): 15% | inhibition in vivo at 52 mg/kg/day (Rattus norvegicus [10]): 68% | Decrease (Mus musculus [11]): <15% | inhibition (Rattus norvegicus [12]): inactive

inhibition [4]: 7% | inhibition [5]: 54%
Compound: O=C1CC2(C(=O)N1)c1ccccc1C(=O)N2Cc1ccc(Br)cc1F (stereo not given)
inhibition in vivo at 101 mg/kg/day (Rattus norvegicus [22]): 30% | inhibition (Rattus norvegicus [23]): inactive | inhibition (Rattus norvegicus [24]): inactive | Decrease (Mus musculus [11]): 36%

inhibition [4]: 0% | inhibition [5]: 21%
Compound: CCN1C(=O)c2ccccc2C12CC(=O)NC2=O (stereo not given)
inhibition in vivo at 73 mg/kg/day (Rattus norvegicus [25]): 62% | inhibition in vivo at 73 mg/kg/day (Rattus norvegicus [26]): 47% | inhibition in vivo at 66 mg/kg/day (Rattus norvegicus [27]): 25%

inhibition [28]: 63% | inhibition [5]: 0%
Compound: O=C1CC2(C(=O)N1)c1ccccc1S(=O)(=O)N2Cc1ccc(Cl)c(Cl)c1 (stereo not given)
Decrease (Mus musculus [29]): <15% | Decrease (Mus musculus [11]): 27%

More lines, now with the values behind:

Compound: O=C1CC2(C(=O)N1)C(=O)N1CCOc3cc(Cl)cc2c31 (stereo not given)
inhibition in vivo at 10 mg/kg/day (Rattus norvegicus [1]): 20% | inhibition in vivo at 10 mg/kg/day (Rattus norvegicus [2]): 88% | inhibition in vivo at 10 mg/kg/day (Rattus norvegicus [3]): 57% | inhibition [4]: 32% | inhibition [5]: 66%

Compound: CN1C(=O)c2cc(Cl)c(Cl)cc2C12CC(=O)NC2=O (stereo not given)
inhibition in vivo at 50 mg/kg/day (Rattus norvegicus [13]): 71% | inhibition (Rattus norvegicus [14]): inactive | inhibition in vivo at 50 mg/kg/day (Rattus norvegicus [15]): 94% | inhibition in vivo at 9 mg/kg/day (Rattus norvegicus [16]): 25% | inhibition (Rattus norvegicus [8]): inactive | inhibition in vivo at 9 mg/kg/day (Rattus norvegicus [17]): 57% | inhibition in vivo at 50 mg/kg/day (Rattus norvegicus [18]): 90% | inhibition [4]: 38% | inhibition in vivo at 6 mg/kg/day (Rattus norvegicus [19]): 44% | inhibition (Rattus norvegicus [20]): inactive | inhibition in vivo at 3 mg/kg/day (Rattus norvegicus [9]): 25% | inhibition [5]: 83% | Decrease (Mus musculus [11]): 31% | inhibition in vivo at 9 mg/kg/day (Rattus norvegicus [21]): 10% | inhibition (Rattus norvegicus [12]): inactive

Compound: CC1(COc2ccc(CC3SC(=O)NC3=O)cc2)CCCCC1 (stereo not given) [CIGLITAZONE]
Decrease (Mus musculus [30]): 32% | inhibition [31]: 9% | inhibition (Rattus norvegicus [32]): inactive | inhibition (Rattus norvegicus [33]): inactive | inhibition [34]: inactive

Compound: CN1C(=O)c2cc(Cl)ccc2C12CC(=O)NC2=O (stereo not given)
inhibition in vivo at 10 mg/kg/day (Rattus norvegicus [1]): 34% | inhibition in vivo at 6 mg/kg/day (Rattus norvegicus [35]): 31% | inhibition [4]: 21% | inhibition (Rattus norvegicus [20]): inactive | inhibition [5]: 72% | inhibition in vivo at 81 mg/kg/day (Rattus norvegicus [36]): 81% | inhibition in vivo at 81 mg/kg/day (Rattus norvegicus [37]): 54% | inhibition in vivo at 81 mg/kg/day (Rattus norvegicus [38]): 77% | Decrease (Mus musculus [11]): <15% | inhibition (Rattus norvegicus [39]): inactive | inhibition (Rattus norvegicus [12]): inactive
